Laboratory results reported in ChEMBL document CHEMBL1629545, “A morpholino oligomer targeting highly conserved internal ribosome entry site sequence is able to inhibit multiple species of picornavirus” (Antimicrob Agents Chemother, 2008).
Activity calls are given as the source filed them. The calls are words filed in the database; no cut-off is given here.

Experiments:
[1] = tested on: Poliovirus 1; assay: Antiviral activity against Human poliovirus type 1 infected in Human HeLa cell assessed as inhibition of translation at 10 ug/ml by luciferase reporter gene assay; assay type: functional, organism-based
Method in brief: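 In-cell translation control: HeLa cells electroporated with 20 μg PV1-Luc replicon RNA were placed in medium with 10 μg/ml puromycin at 37°C in 5% CO2. Luciferase in lysates was read by luminometer at hourly time points after transfection. Two experiments were averaged.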

[2] = tested on: Vero; assay: Cytotoxicity against African green monkey Vero cells at 10 uM after 24 hrs by MTS assay; assay type: cell-based; details: chlorocebus sabaeus
[3] = tested on: SK-N-MC; assay: Cytotoxicity against human SK-N-MC cell at 10 uM after 24 hrs by MTS assay; assay type: cell-based
[4] = tested on: HeLa; assay: Cytotoxicity against human HeLa cells 10 uM after 24 hrs by MTS assay; assay type: cell-based
Method in brief: (§1)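 HeLa cells at ~80% confluence, uninfected, exposed to 1–100 μM PPMO or water (mock) in serum-free DMEM-F-12 (1:1) for 24 h. MTS reagent was added for 4 h and absorbance read at 492 nm. Viability was expressed as percent of water-treated cells (set to 100%), averaged over 12 wells.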

[5] = tested on: HeLa; assay: Cytotoxicity against human HeLa cells at 10 uM by MTS assay; assay type: cell-based; method in brief: as §1

Compound	Activity [1]	Activity [2]	Activity [3]	Activity [4]	Activity [5]
COc1ccc(C[C@H](N)C(=O)N[C@H]2[C@@H](O)[C@H](n3cnc4c(N(C)C)ncnc43)O[C@@H]2CO)cc1	Active				
Cc1cn([C@H]2CN(P(=O)(OC[C@@H]3CN(P(=O)(OC[C@@H]4CN(P(=O)(OC[C@@H]5CN(P(=O)(OC[C@@H]6CNC[C@H](n7cnc8c(N)ncnc87)O6)N(C)C)C[C@H](n6cnc7c(N)ncnc76)O5)N(C)C)C[C@H](n5cc(C)c(=O)[nH]c5=O)O4)N(C)C)C[C@H](n4cc(C)c(=O)[nH]c4=O)O3)N(C)C)C[C@@H](COP(=O)(N(C)C)N3C[C@@H](COP(=O)(N(C)C)N4C[C@@H](COP(=O)(N(C)C)N5C[C@@H](COP(=O)(N(C)C)N6C[C@@H](COP(=O)(N(C)C)N7C[C@@H](COP(=O)(N(C)C)N8C[C@@H](COP(=O)(N(C)C)N9C[C@@H](COP(=O)(N(C)C)N%10C[C@@H](COP(=O)(N(C)C)N%11C[C@@H](COP(=O)(N(C)C)N%12C[C@@H](COP(=O)(N(C)C)N%13C[C@@H](COP(=O)(N(C)C)N%14C[C@@H](COP(=O)(N(C)C)N%15C[C@@H](COP(=O)(N(C)C)N%16C[C@@H](COP(=O)(N(C)C)N%17C[C@@H](COP(=O)(N(C)C)N%18C[C@@H](COP(=O)(N(C)C)N%19C[C@@H](COP(=O)(N(C)C)N%20C[C@@H](COP(=O)(N(C)C)N%21C[C@@H](COP(=O)(N(C)C)N%22CCN(C(=O)CCNC(=O)CCCCCNC(=O)[C@H](CCCNC(=N)N)NC(=O)CCCCCNC(=O)[C@H](CCCNC(=N)N)NC(=O)[C@H](CCCNC(=N)N)NC(=O)CCCCCNC(=O)[C@H](CCCNC(=N)N)NC(=O)[C@H](CCCNC(=N)N)NC(=O)CCCCCNC(=O)[C@H](CCCNC(=N)N)NC(=O)[C@H](CCCNC(=N)N)NC(=O)CCCCCNC(=O)[C@@H](N)CCCNC(=N)N)CC%22)O[C@@H](n%22cnc%23c(=O)[nH]c(N)nc%23%22)C%21)O[C@@H](n%21cnc%22c(=O)[nH]c(N)nc%22%21)C%20)O[C@@H](n%20cc(C)c(=O)[nH]c%20=O)C%19)O[C@@H](n%19cnc%20c(N)ncnc%20%19)C%18)O[C@@H](n%18ccc(N)nc%18=O)C%17)O[C@@H](n%17cnc%18c(N)ncnc%18%17)C%16)O[C@@H](n%16cnc%17c(N)ncnc%17%16)C%15)O[C@@H](n%15ccc(N)nc%15=O)C%14)O[C@@H](n%14ccc(N)nc%14=O)C%13)O[C@@H](n%13ccc(N)nc%13=O)C%12)O[C@@H](n%12ccc(N)nc%12=O)C%11)O[C@@H](n%11cc(C)c(=O)[nH]c%11=O)C%10)O[C@@H](n%10cnc%11c(=O)[nH]c(N)nc%11%10)C9)O[C@@H](n9cc(C)c(=O)[nH]c9=O)C8)O[C@@H](n8cnc9c(=O)[nH]c(N)nc98)C7)O[C@@H](n7ccc(N)nc7=O)C6)O[C@@H](n6cc(C)c(=O)[nH]c6=O)C5)O[C@@H](n5cnc6c(=O)[nH]c(N)nc65)C4)O[C@@H](n4cc(C)c(=O)[nH]c4=O)C3)O2)c(=O)[nH]c1=O (stereo partly specified)	inactive	Non-toxic	Non-toxic	Toxic	Non-toxic
Cc1cn([C@H]2CN(P(=O)(OC[C@@H]3CN(P(=O)(OC[C@@H]4CN(P(=O)(OC[C@@H]5CN(P(=O)(OC[C@@H]6CN(P(=O)(OC[C@@H]7CN(P(=O)(OC[C@@H]8CN(P(=O)(OC[C@@H]9CN(P(=O)(OC[C@@H]%10CN(P(=O)(OC[C@@H]%11CN(P(=O)(OC[C@@H]%12CN(P(=O)(OC[C@@H]%13CN(P(=O)(OC[C@@H]%14CN(P(=O)(OC[C@@H]%15CN(P(=O)(OC[C@@H]%16CN(P(=O)(OC[C@@H]%17CN(P(=O)(OC[C@@H]%18CN(P(=O)(OC[C@@H]%19CN(P(=O)(OC[C@@H]%20CN(P(=O)(OC[C@@H]%21CN(P(=O)(OC[C@@H]%22CNC[C@H](n%23cnc%24c(N)ncnc%24%23)O%22)N(C)C)C[C@H](n%22cc(C)c(=O)[nH]c%22=O)O%21)N(C)C)C[C@H](n%21ccc(N)nc%21=O)O%20)N(C)C)C[C@H](n%20cnc%21c(N)ncnc%21%20)O%19)N(C)C)C[C@H](n%19cc(C)c(=O)[nH]c%19=O)O%18)N(C)C)C[C@H](n%18cc(C)c(=O)[nH]c%18=O)O%17)N(C)C)C[C@H](n%17cnc%18c(=O)[nH]c(N)nc%18%17)O%16)N(C)C)C[C@H](n%16cnc%17c(=O)[nH]c(N)nc%17%16)O%15)N(C)C)C[C@H](n%15cnc%16c(=O)[nH]c(N)nc%16%15)O%14)N(C)C)C[C@H](n%14cnc%15c(N)ncnc%15%14)O%13)N(C)C)C[C@H](n%13cc(C)c(=O)[nH]c%13=O)O%12)N(C)C)C[C@H](n%12cnc%13c(=O)[nH]c(N)nc%13%12)O%11)N(C)C)C[C@H](n%11cnc%12c(=O)[nH]c(N)nc%12%11)O%10)N(C)C)C[C@H](n%10cnc%11c(N)ncnc%11%10)O9)N(C)C)C[C@H](n9cnc%10c(=O)[nH]c(N)nc%109)O8)N(C)C)C[C@H](n8cc(C)c(=O)[nH]c8=O)O7)N(C)C)C[C@H](n7ccc(N)nc7=O)O6)N(C)C)C[C@H](n6cnc7c(N)ncnc76)O5)N(C)C)C[C@H](n5cnc6c(=O)[nH]c(N)nc65)O4)N(C)C)C[C@H](n4ccc(N)nc4=O)O3)N(C)C)C[C@@H](COP(=O)(N(C)C)N3CCN(C(=O)CCNC(=O)CCCCCNC(=O)[C@H](CCCNC(=N)N)NC(=O)CCCCCNC(=O)[C@H](CCCNC(=N)N)NC(=O)[C@H](CCCNC(=N)N)NC(=O)CCCCCNC(=O)[C@H](CCCNC(=N)N)NC(=O)[C@H](CCCNC(=N)N)NC(=O)CCCCCNC(=O)[C@H](CCCNC(=N)N)NC(=O)[C@H](CCCNC(=N)N)NC(=O)CCCCCNC(=O)[C@@H](N)CCCNC(=N)N)CC3)O2)c(=O)[nH]c1=O (stereo partly specified)	inactive	Non-toxic	Non-toxic	Toxic	Non-toxic
